Experimental findings from ChEMBL document CHEMBL1129031, “Cyclic nitrone free radical traps: isolation, identification, and synthesis of 3,3-dimethyl-3,4-dihydroisoquinolin-4-ol N-oxide, a metabolite with reduced side effects” (J Med Chem, 1996) are described below.

For data set [1], the system named is Mus musculus. Description: (§1) The compound was tested for acute toxicity and activity is expressed as deaths/5 mice after iv (200 mg/kg) administration. It counts as organism-based. The note with it: in vivo. In short, it runs like this: (§2)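 Acute toxicity screen in mice given the compound intravenously at 200 mg/kg body weight, five mice per group. Read-out is the survival rate, reported as the number of deaths among the five animals.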

The nature of data set [2]: Lipophilicity expressed as log K'w. It counts as physicochemical. The following applies: reversed-phase HPLC.
Data set [3] has as its system Mus musculus. Description: (§3) The compound was tested for acute toxicity and activity is expressed as deaths/5 mice after iv (400 mg/kg) administration. It counts as organism-based. The following applies: in vivo. The method in brief:
(§4)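 Acute toxicity screen in mice given the compound intravenously at 400 mg/kg body weight, five mice per group. Read-out is the survival rate, reported as the number of deaths among the five animals.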

Data set [4] in a line: In vitro antioxidant activity was measured as IC50, inhibition concentration against neuronal peroxidation. In kind it is functional, Rattus norvegicus. In short, it runs like this:
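Rat cerebellar granule cells (from 8-day pups, 8-10 days in vitro) in glucose-free Na⁺-free Locke's, pH 7.3. Nitrone was preincubated 30 min, then FeCl₂ added at 100 µM final for 45 min. TBARS measured in the medium, with no-iron background subtracted. IC50 is the concentration inhibiting 50% of iron-induced oxidation.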

The nature of data set [5]: In vitro antioxidant activity was measured as IC50, Inhibition concentration against Liposomal peroxidation. It counts as functional, Glycine max. The method in brief:
(§5)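 Liposomes were made from soybean phosphatidylcholine. Oxidation was initiated and quantitated by the previously described method. Activity is expressed as IC50, the concentration inhibiting lipid peroxidation by 50%.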

The subject of data set [6] is Mus musculus. Described as §3. It counts as functional. The method in brief:
as §4

Data set [7] can be described thus: Compound was tested for brain permeability at 200 mg/kg i.p. after 30 min. In kind it is ADME, organism-based. Set-up: dose 200 mg/kg, route intraperitoneal. The following applies: in vivo, ip, 0.5 h. In short, it runs like this:
(§6)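 Rats given a single ip dose of 200 mg/kg and killed at 30 or 60 min after dosing. Brains were removed, homogenized and extracted with CHCl₃/MeOH. Brain level is reported as µg/g wet weight.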

A short description of data set [8]: Compound was tested for brain permeability at 200 mg/kg i.p. after 60 min. It counts as ADME, organism-based. Set-up: dose 200 mg/kg, route intraperitoneal. The note with it: in vivo, ip, 1 h. In short, it runs like this:
as §6

Data set [9] deals with Mus musculus. The description is as §1. In kind it is functional. In short, it runs like this:
as §2

Data set [10] in a line: Maintenance of cell viability by the compound was tested in vitro against cerebellar granule cell cultures from 8-day-old-rats. The note with it: Rattus norvegicus. In kind it is functional. The method in brief:
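Cerebellar granule cultures from 8-day-old rats were used at 8-10 days in vitro. Cells got nitrone for 30 min, then 100 µM FeCl₂ for 45 min in Na⁺-free Locke's. MEM plus MTT was added for 4 h and the cells lysed in acidic 2-propanol. Read at A570-630, with cell death given relative to no-iron cells. Two separate experiments about 6 months apart.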

Data set [11] relates to Rattus norvegicus. Description: Compound was tested for rat brain permeability at 200 mg/kg i.p. after 60 min. It counts as ADME, organism-based. Further details: dose 200 mg/kg, route intraperitoneal. The note with it: in vivo, ip, 1 h. In short, it runs like this: as §6
The subject of data set [12] is Rattus norvegicus. The data set can be described thus: Compound was tested for rat brain permeability at 200 mg/kg i.p. after 30 min. In kind it is ADME, organism-based. Set-up: dose 200 mg/kg, route intraperitoneal. The following applies: in vivo, ip, 0.5 h. The method in brief:
as §6

A short description of data set [13]: In vitro antioxidant activity was measured as IC50, Inhibitory concentration against Liposomal peroxidation. It counts as functional, Glycine max. In short, it runs like this:
as §5

As usually defined, the IC50 is the concentration needed to halve the response being measured. A higher IC50 goes with lower potency.

Regarding `O=C1c2ccccc2C=[N+]([O-])C12CCCC2`, the Toxicity in the data set on Mus musculus [1] amounted to 0; in the data set on Mus musculus [3], 4. For the same compound, the “Log k'w” value in [2] was 2.05. Further, the IC50 in [4] was 102 µM; in data set [5], 157 µM.
Regarding `CC1(C)Cc2ccccc2C=[N+]1[O-]`, the Toxicity in the data set on Mus musculus [6] amounted to 5; in the data set on Mus musculus [9], 0. Further, the Brain level amounted to 109 µg/g in data set [7] and 77 µg/g in data set [8]. For the same compound, the “Log k'w” value in [2] turned out to be 1.9. Further, the IC50 in [4] is 307 µM; in data set [5] it was 1670 µM.
Regarding `O=C1c2ccccc2C=[N+]([O-])C12CCCCC2`, the Toxicity in the data set with Mus musculus [1] stood at 0; in the data set on Mus musculus [3], 5. Besides, the figures for the IC50 in data set [10], in data set [4] and in data set [5] were 39 µM, 37 µM and 27 µM, respectively. Further, the “Log k'w” value in data set [2] was determined as 2.6.
As to `[O-][N+]1=Cc2ccccc2C(O)C12CCCC2` (centres undefined), the Toxicity in the data set on Mus musculus [1] and with Mus musculus [3] was 0 throughout. Also, the results for the IC50 in [10], in [4] and in data set [5] were 817 µM, 771 µM and 1040 µM, respectively. Also, the “Log k'w” value in data set [2] is 1.67.
Consider `CC1(C)C(O)c2ccccc2C=[N+]1[O-]` (centres undefined), for which the Toxicity in the data set with Mus musculus [6] and in the data set on Mus musculus [9] was 0 throughout. The figures for the Brain level in data set [7] and in data set [8] were 142 µg/g and 127 µg/g, respectively. In addition, the IC50 in [10] is 1500 µM; in data set [4], 1900 µM; in data set [5] it was 5500 µM. In addition, the “Log k'w” value in [2] amounted to 0.91.
Regarding `[O-][N+]1=Cc2ccccc2C(O)C12CCCCC2` (centres undefined), the Toxicity in the data set with Mus musculus [1] and with Mus musculus [3] was 0 in each case. In addition, the values for the IC50 in [10], in data set [4] and in data set [5] were 588 µM, 520 µM and 539 µM, respectively. The “Log k'w” value in [2] was found to be 2.1.
For the compound `CC(C)(C)/[N+]([O-])=C/c1ccccc1`, the Toxicity in the data set on Mus musculus [6] stood at 4; in the data set with Mus musculus [9], 1. Besides, the IC50 in data set [10] stood at 2600 µM; in data set [4] it was 2580 µM; in [13], 14300 µM. Further, the Brain level with Rattus norvegicus [11] worked out at 38 µg/g; in the data set on Rattus norvegicus [12] it was 51 µg/g.
On to `CC(=O)OC1c2ccccc2C=[N+]([O-])C1(C)C` (centres undefined), for which the Toxicity in the data set with Mus musculus [1] and in the data set with Mus musculus [3] was 0 each time. The results for the IC50 in data set [10], in [4] and in [5] were 660 µM, 839 µM and 2090 µM, respectively. The “Log k'w” value in data set [2] is listed as 1.95.
Regarding `CC1(C)C(=O)c2ccccc2C=[N+]1[O-]`, the values for the Toxicity with Mus musculus [1] and with Mus musculus [3] were 0 and 1, respectively. Further, the results for the IC50 in data set [10], in [4] and in [5] were 882 µM, 830 µM and 940 µM, respectively. Also, in data set [2], the “Log k'w” value is 1.65. The Brain level in the data set on Rattus norvegicus [11] was determined as 67 µg/g; in the data set with Rattus norvegicus [12], 103 µg/g.
